Assay results taken from ChEMBL document CHEMBL3286281, “Amino derivatives of glycyrrhetinic acid as potential inhibitors of cholinesterases” (Bioorg Med Chem, 2014).

What was measured:
[1] = Cytotoxicity against mouse NIH/3T3 cells after 96 hrs by sulforhodamine-B assay; type: cell-based; conditions: NIH3T3, 96 h
Summary of the method: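 NIH 3T3 murine embryonic fibroblasts grown as monolayers in RPMI 1640 with 10% heat-inactivated FBS and penicillin/streptomycin, 37 °C, 5% CO2. Cells seeded, then exposed after 24 h to serial dilutions (0-30 μM) for 96 h, DMSO or DMF ≤0.5%. Fixed with 10% TCA at 4 °C, stained with 0.4% SRB, dye solubilized in 10 mM Tris base, absorbance read at 570 nm. Survival relative to untreated controls gave IC50. Triplicate.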

[2] = tested on: Candida antarctica; assay: Inhibition of Candida antarctica lipase at 50 uM
Summary of the method: (§1)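 Enzyme (bovine erythrocyte carbonic anhydrase II or Candida antarctica lipase) in 50 mM Tris-HCl pH 8.0 preincubated with compound for 20 min at 37 °C. Reaction started with 4-nitrophenyl acetate substrate. Absorbance at 415 nm followed each minute for 10 min at 37 °C, in duplicate. Relative inhibition taken as the slope ratio, compound over blank, over the linear range.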

[3] = Selectivity ratio of Ki for Electrophorus electricus AChE to Ki for equine serum BChE
Summary of the method: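 Ki from Ellman kinetics at pH 8.0 and 30 °C after 20 min enzyme–inhibitor–DTNB preincubation. Inhibitor at several concentrations plus a water blank; ATChI or BTChI at 0.9375, 0.625, 0.325 and 0.1875 mM. A415 read every 1 min for 30 min, in triplicate. Ki from Lineweaver-Burk, Dixon and Cornish-Bowden plots; F = Ki(AChE)/Ki(BChE).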

[4] = biological target: Carbonic anhydrase 2 (Bos taurus) (UniProt P00921); assay: Inhibition of bovine erythrocytes carbonic anhydrase 2 at 50 uM; summary of the method: as §1
[5] = biological target: Acetylcholinesterase (Electrophorus electricus) (UniProt O42275); assay: Inhibition of Electrophorus electricus AChE using acetylthiocholine iodide as substrate at 50 uM after 20 mins measured for 1 min interval for 30 mins by Ellman's method
Summary of the method: (§2)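 Ellman assay in 50 mM Tris-HCl pH 8.0. Enzyme was preincubated with DTNB (3 mM stock) and compound at 30 °C for 20 min. Reaction started with ATChI for AChE or BTChI for BChE. Absorbance at 415 nm was read at 30 °C every 1 min for 30 min. Triplicates.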

[6] = biological target: Acetylcholinesterase (Electrophorus electricus, UniProt O42275); assay: Inhibition of Electrophorus electricus AChE using acetylthiocholine iodide as substrate after 20 mins measured for 1 min interval for 30 mins by Ellman's method
[7] = biological target: Cholinesterase (Equus caballus, UniProt P81908); assay: Inhibition of equine serum BChE using butyrylthiocholine iodide as substrate after 20 mins measured for 1 min interval for 30 mins by Ellman's method
[8] = biological target: Cholinesterase (Equus caballus) (UniProt P81908); assay: Inhibition of equine serum BChE using butyrylthiocholine iodide as substrate at 50 uM after 20 mins measured for 1 min interval for 30 mins by Ellman's method; summary of the method: as §2
[9] = biological target: T1, Papain (Carica papaya) (UniProt P00784); assay: Inhibition of Carica papaya papain at 50 uM
T1 sequence (whole entry): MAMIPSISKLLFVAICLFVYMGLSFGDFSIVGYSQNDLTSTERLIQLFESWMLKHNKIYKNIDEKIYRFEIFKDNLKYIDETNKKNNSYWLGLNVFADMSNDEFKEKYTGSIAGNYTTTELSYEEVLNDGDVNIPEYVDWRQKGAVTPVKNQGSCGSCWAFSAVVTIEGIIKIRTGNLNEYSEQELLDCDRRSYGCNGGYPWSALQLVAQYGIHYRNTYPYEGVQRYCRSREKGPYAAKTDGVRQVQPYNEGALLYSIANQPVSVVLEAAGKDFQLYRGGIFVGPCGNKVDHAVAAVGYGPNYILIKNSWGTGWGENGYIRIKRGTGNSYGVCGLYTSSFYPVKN
Summary of the method: (§3)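 Carica papaya papain in 50 mM Tris-HCl pH 6.2 preincubated with compound for 20 min at 37 °C. Reaction started with 4-nitrophenyl acetate. Absorbance at 415 nm read each minute for 10 min at 37 °C, in duplicate. Relative inhibition calculated as the ratio of slopes, compound versus blank, over the linear range.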

[10] = Solubility of the compound; type: physicochemical
[11] = tested on: Candida antarctica; assay: Inhibition of Candida antarctica lipase at 10 uM; summary of the method: as §1
[12] = biological target: Carbonic anhydrase 2 (Bos taurus) (UniProt P00921); assay: Inhibition of bovine erythrocytes carbonic anhydrase 2 at 10 uM; summary of the method: as §1
[13] = biological target: Acetylcholinesterase (Electrophorus electricus) (UniProt O42275); assay: Inhibition of Electrophorus electricus AChE using acetylthiocholine iodide as substrate at 10 uM after 20 mins measured for 1 min interval for 30 mins by Ellman's method; summary of the method: as §2
[14] = biological target: T1, Papain (Carica papaya); assay: Inhibition of Carica papaya papain at 10 uM; summary of the method: as §3
[15] = biological target: Cholinesterase (Equus caballus) (UniProt P81908); assay: Inhibition of equine serum BChE using butyrylthiocholine iodide as substrate at 10 uM after 20 mins measured for 1 min interval for 30 mins by Ellman's method; summary of the method: as §2

Chain of Acetylcholinesterase (Electrophorus electricus) (O42275 24-633 limits assumed): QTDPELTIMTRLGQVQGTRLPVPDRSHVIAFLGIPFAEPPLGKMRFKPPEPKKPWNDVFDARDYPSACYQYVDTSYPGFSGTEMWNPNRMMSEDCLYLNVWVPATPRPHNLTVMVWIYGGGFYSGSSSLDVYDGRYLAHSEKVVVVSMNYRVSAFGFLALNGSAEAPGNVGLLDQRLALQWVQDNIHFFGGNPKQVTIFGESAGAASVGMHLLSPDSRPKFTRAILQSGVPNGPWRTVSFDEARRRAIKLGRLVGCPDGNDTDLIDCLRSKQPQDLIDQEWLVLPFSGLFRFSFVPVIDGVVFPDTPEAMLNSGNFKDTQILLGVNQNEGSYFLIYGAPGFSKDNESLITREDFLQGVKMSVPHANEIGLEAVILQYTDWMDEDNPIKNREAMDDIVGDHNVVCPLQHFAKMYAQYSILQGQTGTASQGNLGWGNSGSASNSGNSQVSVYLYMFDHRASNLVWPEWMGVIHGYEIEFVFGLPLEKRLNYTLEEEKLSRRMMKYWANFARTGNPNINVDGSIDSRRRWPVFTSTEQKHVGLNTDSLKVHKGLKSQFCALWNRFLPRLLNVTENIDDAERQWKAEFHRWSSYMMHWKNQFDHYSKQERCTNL
Chain of Carbonic anhydrase 2 (Bos taurus) (P00921 2-260 limits assumed): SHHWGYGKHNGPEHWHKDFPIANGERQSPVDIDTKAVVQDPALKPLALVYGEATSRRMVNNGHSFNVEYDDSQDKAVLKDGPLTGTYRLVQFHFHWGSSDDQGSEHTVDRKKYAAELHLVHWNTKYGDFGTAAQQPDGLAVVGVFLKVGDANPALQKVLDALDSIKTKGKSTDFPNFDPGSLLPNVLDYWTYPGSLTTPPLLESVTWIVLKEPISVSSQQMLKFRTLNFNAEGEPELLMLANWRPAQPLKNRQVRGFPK
Chain of Cholinesterase (P81908 whole entry): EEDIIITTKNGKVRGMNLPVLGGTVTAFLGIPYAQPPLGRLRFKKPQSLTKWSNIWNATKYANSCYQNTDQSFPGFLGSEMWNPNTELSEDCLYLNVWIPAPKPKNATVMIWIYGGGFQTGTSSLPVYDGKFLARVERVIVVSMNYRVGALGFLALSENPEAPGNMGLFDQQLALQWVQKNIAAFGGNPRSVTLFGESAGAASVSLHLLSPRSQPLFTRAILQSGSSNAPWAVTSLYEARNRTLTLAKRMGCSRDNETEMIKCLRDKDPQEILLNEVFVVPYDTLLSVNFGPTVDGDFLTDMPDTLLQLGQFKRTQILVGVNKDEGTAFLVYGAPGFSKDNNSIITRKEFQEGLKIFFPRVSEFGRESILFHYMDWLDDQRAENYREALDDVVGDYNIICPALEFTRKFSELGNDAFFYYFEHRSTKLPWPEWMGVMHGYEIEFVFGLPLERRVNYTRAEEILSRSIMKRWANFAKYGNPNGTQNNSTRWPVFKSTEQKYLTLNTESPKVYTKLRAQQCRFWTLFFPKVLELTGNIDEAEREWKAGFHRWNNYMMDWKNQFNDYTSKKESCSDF
Chain of Cholinesterase (Equus caballus) (P81908 whole entry): as above
Chain of Acetylcholinesterase (O42275 whole entry): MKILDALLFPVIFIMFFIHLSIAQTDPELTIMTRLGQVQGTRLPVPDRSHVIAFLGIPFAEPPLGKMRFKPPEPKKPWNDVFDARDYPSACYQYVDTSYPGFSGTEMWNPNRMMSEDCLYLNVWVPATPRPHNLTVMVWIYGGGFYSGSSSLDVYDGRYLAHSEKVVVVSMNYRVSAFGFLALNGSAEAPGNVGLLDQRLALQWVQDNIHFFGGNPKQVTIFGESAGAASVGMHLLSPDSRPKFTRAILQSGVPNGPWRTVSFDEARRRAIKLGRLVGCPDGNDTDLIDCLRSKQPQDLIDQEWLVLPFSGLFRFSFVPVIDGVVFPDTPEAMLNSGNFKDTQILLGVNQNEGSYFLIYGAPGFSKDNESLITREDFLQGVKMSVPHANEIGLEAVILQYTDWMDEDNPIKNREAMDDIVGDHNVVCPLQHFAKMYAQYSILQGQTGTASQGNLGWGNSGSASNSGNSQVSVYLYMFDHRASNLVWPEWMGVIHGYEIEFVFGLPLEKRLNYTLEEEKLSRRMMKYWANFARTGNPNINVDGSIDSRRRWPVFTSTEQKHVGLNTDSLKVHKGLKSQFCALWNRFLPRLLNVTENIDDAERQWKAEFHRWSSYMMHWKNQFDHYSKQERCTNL

Q: Which IC50 [1] does the source give for `CC1(C)[C@@H](O)CC[C@]2(C)[C@H]3C(=O)C=C4[C@@H]5C[C@@](C)(C(=O)NCCCN)CC[C@]5(C)CC[C@@]4(C)[C@]3(C)CC[C@@H]12` here?
A: The IC50 was over 30 µM.

Q: And the inhibition [2]?
A: Its inhibition is 51%.

Q: And the Ratio Ki [3]?
A: The Ratio Ki was over 18.4.

Q: And the inhibition [4]?
A: Its inhibition is 0%.

Q: What about the inhibition [5] of the same molecule?
A: The inhibition was 35%.

Q: And the Ki [6]?
A: The Ki was over 100 µM.

Q: What about the Ki [7] of the same molecule?
A: The Ki was 5.43 µM.

Q: And the inhibition [8]?
A: Its inhibition is 79%.

Q: What about the inhibition [9] of the same molecule?
A: The inhibition was 0%.

Q: Which solubility [10] does the source give for `COC(=O)[C@@]1(C)CC[C@]2(C)CC[C@]3(C)C(=CC(=O)[C@@H]4[C@@]5(C)CC[C@H](OC(=O)[C@@H](N)CC(C)C)C(C)(C)[C@@H]5CC[C@]43C)[C@@H]2C1` here?
A: Its solubility is “Insoluble”.

Q: For `CC1(C)[C@@H](O)CC[C@]2(C)[C@H]3C(=O)C=C4[C@@H]5C[C@@](C)(C(=O)OCCCCCCBr)CC[C@]5(C)CC[C@@]4(C)[C@]3(C)CC[C@@H]12`, which IC50 [1] is on record?
A: Its IC50 is over 30 µM.

Q: And the inhibition [2]?
A: The inhibition was 45%.

Q: What about the Ratio Ki [3] of the same molecule?
A: The Ratio Ki was under 0.13.

Q: And the inhibition [4]?
A: The inhibition was 0%.

Q: What about the inhibition [5] of the same molecule?
A: The inhibition was 43%.

Q: And the Ki [6]?
A: The Ki was 13 µM.

Q: And the Ki [7]?
A: The Ki was over 100 µM.

Q: And the inhibition [8]?
A: Its inhibition is 30%.

Q: And the inhibition [9]?
A: The inhibition was 0%.

Q: For `COC(=O)[C@@]1(C)CC[C@]2(C)CC[C@]3(C)C(=CC(=O)[C@@H]4[C@@]5(C)CC[C@H](OC(=O)[C@H](C)N)C(C)(C)[C@@H]5CC[C@]43C)[C@@H]2C1`, which solubility [10] is on record?
A: The solubility was “Insoluble”.

Q: With `COC(=O)[C@@]1(C)CC[C@]2(C)CC[C@]3(C)C(=CC(=O)[C@@H]4[C@@]5(C)CC[C@H](OC(=O)[C@@H](N)CCCN)C(C)(C)[C@@H]5CC[C@]43C)[C@@H]2C1` as the molecule, how does the solubility [10] read?
A: Its solubility is “Insoluble”.

Q: With `COC(=O)[C@@]1(C)CC[C@]2(C)CC[C@]3(C)C(=CC(=O)[C@@H]4[C@@]5(C)CC[C@H](OC(=O)[C@@H](N)CCN)C(C)(C)[C@@H]5CC[C@]43C)[C@@H]2C1` as the molecule, how does the IC50 [1] read?
A: The IC50 was 3.05 µM.

Q: And the inhibition [2]?
A: The inhibition was 38%.

Q: And the Ratio Ki [3]?
A: The Ratio Ki was under 0.19.

Q: And the inhibition [4]?
A: The inhibition was 0%.

Q: What about the inhibition [5] of the same molecule?
A: Its inhibition is 68%.

Q: And the Ki [6]?
A: Its Ki is 18.7 µM.

Q: What about the Ki [7] of the same molecule?
A: Its Ki is over 100 µM.

Q: What about the inhibition [8] of the same molecule?
A: Its inhibition is 16%.

Q: What about the inhibition [9] of the same molecule?
A: Its inhibition is 0%.

Q: What does the source list for `CC1(C)[C@@H](O)CC[C@]2(C)[C@H]3C(=O)C=C4[C@@H]5C[C@@](C)(C(=O)On6nnc7ccccc76)CC[C@]5(C)CC[C@@]4(C)[C@]3(C)CC[C@@H]12`?
A: IC50 [1]: > 30 µM; Ratio Ki [3]: > 2.04; inhibition [11]: 32%; inhibition [12]: 27%; Ki [6]: > 20 µM; inhibition [13]: 49%; inhibition [14]: 0%; Ki [7]: 9.81 µM; inhibition [15]: 68%

Q: With `COC(=O)[C@@]1(C)CC[C@]2(C)CC[C@]3(C)C(=CC(=O)[C@@H]4[C@@]5(C)CC[C@H](OC(=O)[C@@H](N)CCC(=O)OCc6ccccc6)C(C)(C)[C@@H]5CC[C@]43C)[C@@H]2C1` as the molecule, how does the IC50 [1] read?
A: The IC50 was over 30 µM.

Q: What about the inhibition [2] of the same molecule?
A: The inhibition was 51%.

Q: What about the Ratio Ki [3] of the same molecule?
A: The Ratio Ki was under 0.16.

Q: What about the inhibition [4] of the same molecule?
A: The inhibition was 15%.

Q: And the inhibition [5]?
A: The inhibition was 58%.

Q: What about the Ki [6] of the same molecule?
A: The Ki was 16.1 µM.

Q: And the Ki [7]?
A: Its Ki is over 100 µM.

Q: And the inhibition [8]?
A: Its inhibition is 16%.

Q: What about the inhibition [9] of the same molecule?
A: The inhibition was 0%.

Q: Which solubility [10] does the source give for `COC(=O)C[C@H](N)C(=O)O[C@H]1CC[C@]2(C)[C@H]3C(=O)C=C4[C@@H]5C[C@@](C)(C(=O)OC)CC[C@]5(C)CC[C@@]4(C)[C@]3(C)CC[C@H]2C1(C)C` here?
A: The solubility was “Insoluble”.
